Screening results (PubChem)
Rows were chosen to be rich in hits. Some 5.7% of all compounds tested hit in one or more screens of this group.
Beta apoptosis: blocks beta cell apoptosis | 300,000 compounds, 0.8% hits | AID 435005 | protection from apoptosis, % (no concentration beside the values) | INS-1E cytokine-induced death, ATP luminescence, 48 h; percent of positive-control rescue, neutral wells zero;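 active = Every replicate reaches about 75%, or at least half do and their mean reaches it too, limit read from the data; inconclusive = At least half of replicates reach the limit but their mean does not; inactive = Under half of replicates reach the limit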;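 note: higher means more ATP so stronger rescue from cytokine killing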
CSC inhib: cancer stem cell inhibition; cancer stem cell-like cells viability, luminescence; inhibition, % at 7.5 µM; 300,000 compounds, 1.1% hits; in the data active = inhibition above about 75%; inconclusive = no clear call, values can overlap the other calls; tested in HMLE shEcad cells
Mdm2 MdmX PPI: disrupts the human Mdm2-MdmX interaction; inhibition, % at 8 µM; SaOS-2 split-luciferase Mdm2/MdmX complementation, luminescence; 330,000 compounds, 3% hits; O15151+Q00987; AID 485346;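 active = inhibition of at least 50% at 8 µM in the primary screen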
SKKanGAS inh: SKKanGAS growth inhibition | S. pyogenes SKKanGAS, kanamycin growth, BacTiter-Glo, 6 h | inhibition, % at 7.5 µM | 300,000 compounds, 1.3% hits | AID 1662;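 active = mean replicate score, as percent of positive control median, at least 50; inconclusive = mean below 50 but one replicate at or above 50; inactive = mean and every replicate below 50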;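 note: strain carries kanamycin resistance gene driven by streptokinase promoter and grows in 40 µg/ml kanamycin; loss of luminescence reflects streptokinase promoter inhibition or plain growth inhibition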
Calb FLC: C. albicans growth modulation with fluconazole. C. albicans CaCi-2 (fluconazole-resistant clinical isolate) + fluconazole, Alamar Blue growth, 48 h. growth inhibition, % (no concentration beside the values). 300,000 compounds, 0.57% hits;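 active = growth inhibition above about 58% in most replicates, limit read from the data, passing the limit was not always enough; inconclusive = exactly half the replicates above a set limit; inactive = most replicates below a set limit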;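 note: all wells also contain fluconazole at 8 µg/ml as a sub-toxic cotreatment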
T cruzi repl: T. cruzi replication inhibition | T. cruzi beta-gal in NIH3T3, luminescence, 90 h | inhibition, % (concentration not given with the values) | 300,000 compounds, 1.4% hits | AID 1885;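 active = mean inhibition across valid replicates above about 55%, limit read from the data; inconclusive = mean below that limit but half or more replicates reach it; inactive = mean below it, under half of replicates reach it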;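 note: signal also drops with host cell toxicity which is not excluded here; higher percent means less beta-gal luminescence so fewer parasites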
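System: mouse NIH/3T3 fibroblasts infected with β-gal-expressing T. cruzi Tulahuen C4 / Input: NIH/3T3 cells, 5,000 per well / Buffer or medium: Low-serum DMEM with 2% FBS / Probe or stimulus: 5000 reporter trypomastigotes per well / Schedule: ≥90 h infection period, 3 h prior cell attachment / Measured by: GalScreen luminescence, 60 min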
Each line names hits and unclear results; the compound was inactive in the other large screens.

Cc1noc(C)c1NC(=O)N(C)C[C@H]1Oc2ccc(NC(=O)Nc3ccccc3)cc2C(=O)N([C@H](C)CO)C[C@@H]1C	none (no result: CSC inhib, SKKanGAS inh, Calb FLC, T cruzi repl)
C=C1c2cccc(O)c2C(O)=C2C(=O)[C@]3(O)C(O)=C(C(N)=O)C(=O)[C@@H](N(C)C)[C@@H]3[C@@H](O)[C@H]12	SKKanGAS inh 106
CC(C)=CCc1cc([C@@H]2CC(=O)c3ccc(O)c(CC=C(C)C)c3O2)ccc1O	SKKanGAS inh 86.0
COc1ccc(O)c(C(=O)c2cnc3nc4ccccc4n3c2)c1	Beta apoptosis 83 (no result: Mdm2 MdmX PPI)
O=C(CC1CCCC1)Nc1cc(C(F)(F)F)ccc1-n1cncn1	none (no result: SKKanGAS inh, Calb FLC, T cruzi repl)
Cc1noc(C)c1COc1ccc(C(=O)Nc2ccccc2)cc1	none
CCCc1ccc(Oc2cn[nH]c2-c2ccc(O)c(C)c2O)cc1	CSC inhib 123, SKKanGAS inh 88 (no result: Beta apoptosis)
COc1ccc(S(=O)(=O)N2CCOCC2)cc1NC(=O)/C=C/c1ccc(F)cc1	none (no result: Beta apoptosis, CSC inhib, SKKanGAS inh, Calb FLC, T cruzi repl)
COc1ccc(N/C=C/C(=O)c2ccccc2)cc1	none
COc1ccc(N2CC(O)=C(c3nc(-c4ccc(F)cc4)cs3)C2=N)cc1	none (no result: CSC inhib)
CCN1C(=O)C(CC(=O)Nc2ccc(F)cc2)N(CCCN2CCN(c3ccc(F)cc3)CC2)C1=S (configuration not stated)	CSC inhib 105
CC(/C=C1\SC(=S)N(CCC(=O)Nc2ccccc2O)C1=O)=C\c1ccccc1	none
S=C(NCCC(c1ccccc1)c1ccccc1)Nc1ccc(Cl)cc1	SKKanGAS inh 117
CCCC1=C(C(=O)OCC)C(c2ccncc2)n2ncnc2N1 (configuration not stated)	none
CSc1cccc(NC(=S)N(Cc2ccccc2)Cc2cccnc2)c1	T cruzi repl 82.5
COc1ccc(-n2c(O)c(C=Nc3ccccc3)c3ccccc3c2=O)cc1	none
O=c1c2c(n3nnnc3n1-c1ccccc1)-c1ccccc1CC21CCCC1	none
Cn1nnnc1Sc1ncnc2scc(-c3ccccc3C(F)(F)F)c12	none (no result: SKKanGAS inh, Calb FLC, T cruzi repl)
COc1ccc(-c2cc(=O)oc3c(C)c(OC(C)C(=O)Nc4ccc(CN5CCOCC5)cc4)ccc23)cc1 (configuration not stated)	none
O=C(CCN1CCOCC1)c1ccc(Cl)cc1	T cruzi repl 75
O=C(CSc1nccc(-c2cccs2)n1)Nc1cccc(Cl)c1	none
Cc1cc(NC(=O)/C=C/c2ccc(Cl)cc2)no1	CSC inhib 78
CC(C)c1ccc(/C=N/NC(=O)c2cccc(Cl)c2)cc1	CSC inhib 91 (no result: Mdm2 MdmX PPI)
COCc1cc(C)nc(SCC(=O)Nc2cc(C(F)(F)F)ccc2N2CCOCC2)c1C#N	T cruzi repl 67
Cc1ccc2nc(N(CCN3CCOCC3)C(=O)CCS(=O)(=O)c3ccccc3)sc2c1	none (no result: Beta apoptosis)
CC(C)(C)c1ccc(C(=O)Nc2ccc(N3CCOCC3)cc2)cc1	CSC inhib 79
COC(=O)c1c(NC(=O)Cc2cccs2)sc2c1CCC(C)C2 (configuration not stated)	CSC inhib 80
CCCCC(=O)NC(=S)NNC(=O)CCc1ccccc1	SKKanGAS inh 76
Cc1ccc(C)c(S(=O)(=O)N2CCN(C(=O)Cc3ccc(S(=O)(=O)N4CCOCC4)s3)CC2)c1	none (no result: Beta apoptosis)
CCN(CC)CCCNC(=O)C1CCN(c2ncnc3c2sc2cccc(F)c23)CC1	none
O=C(c1ccc(Br)o1)N1N=C(c2ccc(Cl)cc2)CC1c1ccco1 (configuration not stated)	SKKanGAS inh 60
Cc1nn(-c2ccc3ccccc3c2)c(=O)c2ccccc12	none
O=c1cc2oc3cc(O)c(O)cc3c(-c3ccccc3[N+](=O)[O-])c-2cc1O	CSC inhib 95.5, SKKanGAS inh 50.2, Calb FLC 88.1
Cc1cc(Br)c(Cl)cc1NC(=O)CN1C(=O)C2C3CC(c4ccccc4)C(C3)C2C1=O (configuration not stated)	CSC inhib 79.7, T cruzi repl 55.7
CSCCC(NC(=O)c1ccccc1Cl)C(=O)Nc1ccncc1 (configuration not stated)	none (no result: Beta apoptosis, CSC inhib, SKKanGAS inh, Calb FLC, T cruzi repl)
Cn1cccc1-c1nc2ccccc2n1Cc1ccccc1	CSC inhib 88
CCNC(=S)NNC(=O)c1cc(-c2cccc(C)c2)nc2ccccc12	Calb FLC 116
C=CCC[C@@H](Cc1ccc(F)cc1)C(=O)OC[C@H](C)NC(=O)[C@@H](CC=C)CC(=O)N(CCO)Cc1ccccc1	none (no result: Beta apoptosis, CSC inhib, SKKanGAS inh, Calb FLC, T cruzi repl)
Cc1ccc(NC(=S)c2nc3ccccc3[nH]2)cc1	SKKanGAS inh 93.1, Calb FLC 85.5
COc1ccc(NC(=O)/C(=C\c2ccco2)NC(=O)c2ccco2)cc1	none
COc1ccccc1OCCNC(=O)C1CC(=O)N(Cc2ccc(C)cc2)C1 (configuration not stated)	none
Cc1cc(-c2nnc(CCC(=O)NCCc3ccccc3F)o2)no1	none (no result: Beta apoptosis)
S=c1nc(NCCc2ccccc2Cl)c2ccccc2[nH]1	none
CCN(CC)c1ccc(C(=O)N/N=C/c2ccccc2OC(F)F)cc1	Beta apoptosis 80, Calb FLC inconclusive
CN(C)CCCN(C(=O)c1ccco1)c1nc2c(F)cccc2s1	T cruzi repl inconclusive
Cc1ccc2cc(CN(Cc3cccs3)C(=O)c3ccco3)c3nnnn3c2c1C	SKKanGAS inh 63.1
Cc1n[nH]c(C)c1CCCCOc1ccccc1F	SKKanGAS inh 68
Clc1ccc(SCCOCCN2CCOCC2)cc1	T cruzi repl 57
CC1COc2c(N3CCN(C)CC3)c(F)cc3c(=O)c(C(=O)O)cn1c23 (configuration not stated)	SKKanGAS inh 95
Cc1cc(Cl)ccc1NNC(=O)c1c(C)noc1C	CSC inhib inconclusive, Calb FLC 82
CN(CC(=O)Nc1ccc(Cl)c(Cl)c1)CC(=O)Nc1ccc2c(c1)OCO2	CSC inhib 80 (no result: SKKanGAS inh, Calb FLC, T cruzi repl)
CC(Nc1nc(-c2ccccc2F)nc2ccccc12)c1ccccc1 (configuration not stated)	none
COc1ccc(N2CC(O)=C(c3nc(-c4ccccc4)cs3)C2=N)cc1	none
CC(C)(C)c1cc(NCc2ccccn2)n2ncc(-c3ccccc3)c2n1	CSC inhib 78, SKKanGAS inh 108 (no result: Beta apoptosis, T cruzi repl)
CCC(C)(C)n1nnnc1C(c1cccnc1)N1CCC(Cc2ccccc2)CC1 (configuration not stated)	T cruzi repl 64.2
CC(=O)c1cc(CN2CCN(CC=C(C)C)C(CCO)C2)cs1 (configuration not stated)	none
COc1ccccc1NS(=O)(=O)c1cc(NC(=O)COc2ccccc2F)ccc1N1CCOCC1	none (no result: CSC inhib, SKKanGAS inh, Calb FLC, T cruzi repl)
Cc1ccc(-c2cc(C(F)F)nc(NCc3cccnc3)n2)cc1	Calb FLC inconclusive, T cruzi repl 60
Cc1ccc(NC(=S)c2nc3ccccc3[nH]2)c(C)c1	SKKanGAS inh 81.8
CCCN(CCC)S(=O)(=O)c1ccc(C(=O)Nc2nnc(-c3cccc(OC)c3)o2)cc1	SKKanGAS inh 108
O=C(/C=C/c1ccc(Cl)cc1)c1cccnc1	none (no result: T cruzi repl)
O=C(Nc1ccc(NC(=S)NC(=O)c2ccccc2Cl)cc1)c1cccc(Cl)c1	CSC inhib 79, Calb FLC inconclusive
COCc1cc(C)nc(SCC(=O)Nc2ccccc2C)c1C#N	none
Cn1c(=O)c(C(=O)NNC(=O)c2ccccc2F)c(O)c2ccccc21	SKKanGAS inh 60.6 (no result: CSC inhib)
